Source: PubChem
MC4R antag cAMP – human MC4R antagonism in cAMP assay | AID 540295 | actives 0.48% (n = 360,000) | P32245 | MC4R-expressing cells, MTII-stimulated cAMP, LANCE TR-FRET | inhibition, % at 6.5 µM;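 active = inhibition above its plate's cutoff, the mean of tested wells on that plate plus 3 SD, cut at about 29% in these data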;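 note: 0% = Melanotan II alone and 100% = Melanotan II plus saturating MCL0020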
Target sequence (P32245 whole entry, looked up): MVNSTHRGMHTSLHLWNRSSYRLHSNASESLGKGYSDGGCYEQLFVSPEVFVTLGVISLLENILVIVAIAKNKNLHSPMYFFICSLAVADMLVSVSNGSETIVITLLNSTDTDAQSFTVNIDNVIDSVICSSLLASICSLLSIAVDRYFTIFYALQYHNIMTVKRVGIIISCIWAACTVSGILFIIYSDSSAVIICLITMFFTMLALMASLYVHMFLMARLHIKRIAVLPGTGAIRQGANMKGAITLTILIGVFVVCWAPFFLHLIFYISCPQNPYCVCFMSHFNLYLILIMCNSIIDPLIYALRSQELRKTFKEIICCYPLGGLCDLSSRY
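material = U2OS cells stably expressing human melanocortin 4 receptor (MC4R) | also added = Melanotan II challenge | dosing = single nominal compound dose of 6.5 µM | detection = TR-FRET with Eu-cAMP and labeled anti-cAMP, 671 nm | replication = singlicate | timing = compound 30 min, challenge 1 h, detection 1 h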
MC4R barr agon – agonists of human melanocortin 4 receptor (MC4R) beta-arrestin; U2OS MC4R beta-arrestin complementation, luminescence; percent of melanotan II response, DMSO zero; activation, % at 8.9 µM; actives 0.98% (n = 360,000); AID 540308;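 active = activation above a per-plate cutoff, the mean activation of sample wells on that plate plus 3 SD, cut at about 8% in these data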
NTR1 ag – NTR1 (human) agonism; actives 0.17% (n = 330,000); AID 493036; NTR1-U2OS beta-arrestin-GFP spot imaging, agonist mode; activation, % at 20 µM;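 active = activation at or above 40% of the spot to cytoplasm intensity ratio, with at least 20 cells analyzed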;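 note: 0% = DMSO without peptide and 100% = 100 nM NTR1 peptide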
PG9 Ab binder – PG9 antibody binding by small molecule; inhibition, % at 6.7 µM; TR-FRET gp120-PG9 antibody binding; actives 0.43% (n = 360,000); AID 624416; in the data active = inhibition above about 8.5%
Rev-erbA mod – Rev-erb alpha (human) modulation. activity, % at 10 µM. actives 0.79% (n = 370,000). Rev-erbα–FITC-DNA binding, fluorescence polarization, 90 min. AID 1259318;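 active = activity above about 14%, limit read from the data; passing the limit was not always enough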;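 note: 0% = DMSO wells with 35 nM protein and 100% = DMSO wells with 750 nM protein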
Rev-erbA confirm – confirmation of modulators of human Rev-erb alpha DNA binding; activation, % at 25 µM; Rev-erb alpha FITC-DNA binding, fluorescence polarization, 90 min; actives 61% (n = 3,000); shares compounds with Rev-erbA mod;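 active = activation at or above a set limit, or at least 3 SD above the negative control mean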;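 note: 0% = 35 nM protein with DMSO and 100% = 750 nM protein high control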
RORg counter – affects RORgamma DNA binding in a Rev-erb alpha counter-screen. purified RORgamma protein-FITC-DNA binding, fluorescence polarization. IC50, µM. shares compounds with Rev-erbA mod. actives 8% (n = 910);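 active = Compounds whose fitted half-maximal concentration for disrupting protein-DNA binding is below 10 micromolar; the record names Rev-erb in its text, so the target is in doubt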
Numbers without * were called inactive. A selection: hits, their analogues and other compounds. The true share with any hit is near 2.5%.

Results for C[C@H]1[C@@H](NC(=O)C(c2ccccc2)c2ccccc2)CC[C@@]23CCCN2C(=O)CCC[C@@H]13 ?
Rev-erbA mod: 1

Results for Cc1cccc2cc(C(c3nnnn3Cc3ccccc3)N3CCN(c4ccccc4)CC3)c(=O)[nH]c12 (stereo not drawn) ?
MC4R antag cAMP: -1; MC4R barr agon: -2; NTR1 ag: 3; PG9 Ab binder: -2; Rev-erbA mod: 185*; Rev-erbA confirm: 143*; RORg counter: >40

How did COC(=O)[C@]12C[C@H](CC(=O)NCC3CCCCC3)C(=O)N(Cc3ccc(Cl)cc3Cl)C1=C[C@H](C(C)C)O[C@@H]2C1CC1 do in these assays?
Rev-erbA mod: -7

What do the screens show for `Cc1ccc(S(=O)(=O)N2CCOCC2)c2nsnc12`?
MC4R antag cAMP: -1; MC4R barr agon: 0; NTR1 ag: -1; PG9 Ab binder: 0; Rev-erbA mod: 2

Results for c1ccc(NN=C2c3ccccc3-c3ccccc32)cc1 ?
MC4R antag cAMP: 4; MC4R barr agon: 0; PG9 Ab binder: -1; Rev-erbA mod: 5

What do the screens show for `CNc1ccc2c3c(cccc13)C(=O)N(C)C2=O`?
MC4R antag cAMP: -12; MC4R barr agon: 0; NTR1 ag: -3; PG9 Ab binder: -15; Rev-erbA mod: 382*; Rev-erbA confirm: 339*; RORg counter: >40

Results for Cc1cc(C(=O)N2CCN(S(C)(=O)=O)CC2)sc1-c1ccccc1 ?
MC4R antag cAMP: -4; MC4R barr agon: -1; NTR1 ag: 1; PG9 Ab binder: 0; Rev-erbA mod: 41*; Rev-erbA confirm: 35*

How did O=C(CSc1nc2c(c(C(F)(F)F)n1)CCc1ccccc1-2)NCc1ccc(F)cc1 do in these assays?
MC4R antag cAMP: 3; MC4R barr agon: 0; NTR1 ag: 3; PG9 Ab binder: 0; Rev-erbA mod: 60*; Rev-erbA confirm: 13

How did Cc1ccc(C(=O)N2NC(c3ccc(F)cc3)C3C(=O)N(c4ccc(C)cc4)C(=O)C32)cc1 (stereo not drawn) do in these assays?
MC4R antag cAMP: 20; MC4R barr agon: 5; NTR1 ag: 3; PG9 Ab binder: -2; Rev-erbA mod: -1

What do the screens show for `Cc1ccc2sc(NC(=O)CSc3nc(C)cc(C)c3C#N)nc2c1`?
MC4R antag cAMP: 4; MC4R barr agon: 1; NTR1 ag: 0; PG9 Ab binder: 5; Rev-erbA mod: 29*; Rev-erbA confirm: 6

What do the screens show for `N#Cc1c(N)nc(Sc2ccc(Cl)cc2)c(C#N)c1-c1ccccc1Cl`?
MC4R antag cAMP: 7; MC4R barr agon: 3; NTR1 ag: 14; PG9 Ab binder: -1; Rev-erbA mod: 64*; Rev-erbA confirm: 43*; RORg counter: inactive

What do the screens show for `Cc1cc(C(=O)N2CCN(c3ncccn3)CC2)sc1-c1ccccc1`?
MC4R antag cAMP: 4; MC4R barr agon: 0; NTR1 ag: 5; PG9 Ab binder: 0; Rev-erbA mod: 0

What do the screens show for `c1cnc(SCC2CCCCC2)c(-c2nc3ccccc3[nH]2)c1`?
Rev-erbA mod: 32*; Rev-erbA confirm: 33*; RORg counter: >40

How did Cc1ccc(-n2nc(C(=O)c3ccccc3)n3c(=O)cc(-c4ccccc4)nc23)cc1 do in these assays?
MC4R antag cAMP: 4; MC4R barr agon: -1; NTR1 ag: 2; PG9 Ab binder: 2; Rev-erbA mod: 49*; Rev-erbA confirm: 16

What do the screens show for `O=C(Nc1ccccc1)c1cccc(-c2nnc(-c3ccccc3)o2)c1`?
MC4R antag cAMP: 1; MC4R barr agon: 0; NTR1 ag: 8; PG9 Ab binder: 1; Rev-erbA mod: 30*; Rev-erbA confirm: 10

What do the screens show for `COc1cc(C(=O)Nc2sc3c(c2C(=O)NCc2ccco2)CCCC3)cc(OC)c1OC`?
MC4R antag cAMP: 15; MC4R barr agon: 6; NTR1 ag: 8; PG9 Ab binder: -1; Rev-erbA mod: 27*; Rev-erbA confirm: 3

What do the screens show for `CCN(CC)C(=O)O[C@H]1CC[C@@]23CCCN2C(=O)CCC[C@H]3[C@H]1C`?
Rev-erbA mod: 3
